In ChEMBL document CHEMBL1136012, “Synthesis and structure-activity relationships of novel 7-substituted 1,4-dihydro-4-oxo-1-(2-thiazolyl)-1,8-naphthyridine-3-carboxylic acids as antitumor agents. Part 1” (J Med Chem, 2002):
Values after ≈ are worked out from the molar mass of the structure shown.

Tests used:
[1] = tested on: P388; experiment: Cytotoxic activity of compound against Murine P388 Leukemia; assay type: functional, cell-based, Mus musculus
Procedure, shortened: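 Murine P388 cells were cultured in EMEM with 10% FBS, 2 mM glutamine, 50 units/mL penicillin and 50 μg/mL streptomycin. They were seeded at (1–2) × 10^4 cells/mL without preincubation and exposed to varying concentrations for 72 h at 37 °C, 5% CO2. MTT was then added for 4 h, formazan dissolved in DMSO and read at 570/690 nm.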

[2] = tested on: P388; experiment: In vitro antitumor activity of compound against P388 leukemia cells at a dose of […] mg/kg; assay type: functional, Mus musculus; set-up: concentration or dose not given beside the values
[3] = tested on: P388; experiment: […] antitumor activity of compound against P388 leukemia cells at a dose of 3.13 mg/kg; assay type: functional, Mus musculus
Procedure, shortened: (§1)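 In vivo study: BDF1 mice received 10^6 P388 leukemia cells ip as diluted ascites fluid. Test compounds were suspended in 0.4% CMC and given ip on days 1 and 5 after implantation, with seven mice per group. The endpoint is T/C% = median survival time of the treated group / median survival time of controls × 100.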

[4] = tested on: P388; experiment: […] antitumor activity of compound against P388 leukemia cells at a dose of 50 mg/kg; assay type: functional, Mus musculus; procedure, shortened: as §1
[5] = tested on: P388; experiment: […] antitumor activity of compound against P388 leukemia cells at a dose of 6.25 mg/kg; assay type: functional, Mus musculus; procedure, shortened: as §1
[6] = tested on: A-427; experiment: Cytotoxic activity of compound against A-427 lung human tumor cell line; assay type: functional, cell-based
Procedure, shortened: (§2)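 Cells were kept in EMEM with 10% FBS, 2 mM glutamine, NEAA and 1 mM sodium pyruvate. They were seeded at (1–2) × 10^4 cells/mL and preincubated for 24 h. They were then exposed to graded concentrations for 72 h at 37 °C in 5% CO2. MTT was added for a further 4 h and the formazan dissolved in DMSO, with absorbance at 570/690 nm.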

[7] = Cytotoxic activity of compound against AZ-521 stomach human tumor cell line; assay type: functional
Procedure, shortened: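 AZ-521 cells were grown in EMEM with 10% FBS, 2 mM glutamine and NEAA. They were plated at (1–2) × 10^4 cells/mL and preincubated for 24 h, then treated with a range of concentrations for 72 h at 37 °C, 5% CO2. After a 4 h MTT step, the formazan was dissolved in DMSO and read at 570 nm (reference 690 nm).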

[8] = tested on: G-361; experiment: Cytotoxic activity of compound against G-361 melanoma human tumor cell line; assay type: functional, cell-based
Procedure, shortened: (§3)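 Culture was in McCoy's 5A with 10% FBS. Cells were seeded at (1–2) × 10^4 cells/mL, preincubated for 24 h, then incubated with various concentrations for 72 h at 37 °C under 5% CO2. MTT was added for 4 h and the formazan dissolved in DMSO, with A570 read against 690 nm.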

[9] = tested on: HT-29; experiment: Cytotoxic activity of compound against HT-29 colon human tumor cell line; assay type: functional, cell-based; procedure, shortened: as §3
[10] = Cytotoxic activity of compound against SCaBER bladder squamous human tumor cell line; assay type: functional, cell-based; procedure, shortened: as §2
[11] = tested on: SK-OV-3; experiment: Cytotoxic activity of compound against SK-OV-3 ovary human tumor cell line; assay type: functional, cell-based; conditions: SK-OV-3, Female gonad
Procedure, shortened: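 SK-OV-3 cells were maintained in McCoy's 5A with 15% FBS. After seeding at (1–2) × 10^4 cells/mL and 24 h preincubation, wells received graded concentrations for 72 h at 37 °C, 5% CO2. A 4 h MTT incubation followed, with DMSO solubilization and absorbance at 570/690 nm.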

[12] = Mus musculus, P388, read-out: IC50

Cl.O=C(O)c1cn(-c2nccs2)c2nc(-n3ccnc3)c(F)cc2c1=O
IC50 [1, 12]: > 10 µg/mL

Cl.NC1CCN(c2nc3c(cc2F)c(=O)c(C(=O)O)cn3Cc2nccs2)C1 (centres undefined)
IC50 [1, 12]: > 10 µg/mL

CO[C@@H]1CN(c2nc3c(cc2F)c(=O)c(C(=O)O)cn3-c2nccs2)C[C@H]1N.Cl
IC50 [1, 12]: 0.068 µg/mL

Cl.O=C(O)c1cn(-c2nccs2)c2nc(N3CCSCC3)c(F)cc2c1=O
IC50 [1, 12]: 1.74 µg/mL

Cl.Cn1nccc1-n1cc(C(=O)O)c(=O)c2cc(F)c(N3CCC(N)C3)nc21 (centres undefined)
IC50 [1, 12]: > 10 µg/mL

Cl.NC1CCN(c2nc3c(cc2F)c(=O)c(C(=O)O)cn3-c2ccccn2)C1 (centres undefined)
IC50 [1, 12]: > 10 µg/mL

Cl.NC1CCN(c2cc3c(cc2F)c(=O)c(C(=O)O)cn3-c2nccs2)C1 (centres undefined)
IC50 [1, 12]: > 10 µg/mL

Cl.O=C(O)c1cn(-c2nccs2)c2nc(N3CCCC3)c(F)cc2c1=O
IC50 [1, 12]: 0.08 µg/mL

CISPLATIN
IC50 ([1]; p388): 0.011 µg/mL

CC1(N)CCN(c2nc3c(cc2F)c(=O)c(C(=O)O)cn3-c2nccs2)C1.Cl (centres undefined)
IC50 [1, 12]: 0.026 µg/mL | T/C [2]: 213% | T/C [3]: 138% | T/C [4]: >375%

Cl.NC1CCN(c2nc3c(cc2F)c(=O)c(C(=O)O)cn3-c2ccno2)C1 (centres undefined)
IC50 [1, 12]: 9.4 µg/mL

Cl.NC1CCN(c2nc3c(cc2F)c(=O)c(C(=O)O)cn3-c2nc(-c3ccccc3)cs2)C1 (centres undefined)
IC50 [1, 12]: 0.052 µg/mL

Cl.NCC1CCN(c2nc3c(cc2F)c(=O)c(C(=O)O)cn3-c2nccs2)C1 (centres undefined)
IC50 [1, 12]: 0.101 µg/mL

Cc1cc(-n2cc(C(=O)O)c(=O)c3cc(F)c(N4CCC(N)C4)nc32)on1.Cl (centres undefined)
IC50 [1, 12]: 0.58 µg/mL

Cl.N[C@@H]1CCN(c2nc3c(cc2F)c(=O)c(C(=O)O)cn3-c2nccs2)C1
IC50 [1, 12]: 0.016 µg/mL

CC(C)(C)c1csc(-n2cc(C(=O)O)c(=O)c3cc(F)c(N4CCC(N)C4)nc32)n1.Cl (centres undefined)
IC50 [1, 12]: 0.88 µg/mL

Cl.NC1CCN(c2c(F)cc3c(=O)c(C(=O)O)cn(-c4nccs4)c3c2F)C1 (centres undefined)
IC50 [1, 12]: 55 µg/mL

COc1cccc2c1C(=O)c1c(O)c3c(c(O)c1C2=O)C[C@@](O)(C(=O)CO)C[C@@H]3O[C@H]1C[C@H](N)[C@H](O)[C@H](C)O1 [DOXORUBICIN]
IC50 [1, 12]: 0.004 µg/mL (≈ 7.36 nM) | T/C [3]: 235% | T/C [5]: 293%

Cl.NC1CCN(c2nc3c(cc2F)c(=O)c(C(=O)O)cn3-c2nncs2)C1 (centres undefined)
IC50 [1, 12]: 5.5 µg/mL

Cl.O=C(O)c1cn(-c2nccs2)c2nc(N3C[C@@H]4CCCN[C@@H]4C3)c(F)cc2c1=O
IC50 [1, 12]: 0.304 µg/mL

Cl.NC1CCN(c2nc3c(cc2F)c(=O)c(C(=O)O)cn3-c2ccc(F)cc2)C1 (centres undefined)
IC50 [1, 12]: 2.1 µg/mL

Cl.NC1CCN(c2nc3c(cc2F)c(=O)c(C(=O)O)cn3-c2cccs2)C1 (centres undefined)
IC50 [1, 12]: 1.2 µg/mL

Cl.NC1CCN(c2nc3c(cc2F)c(=O)c(C(=O)O)cn3-c2ncc(Br)s2)C1 (centres undefined)
IC50 [1, 12]: 0.085 µg/mL

Cc1nc(-n2cc(C(=O)O)c(=O)c3cc(F)c(N4CCC(N)C4)nc32)sc1C.Cl (centres undefined)
IC50 [1, 12]: 0.18 µg/mL

CO[C@H]1CN(c2nc3c(cc2F)c(=O)c(C(=O)O)cn3-c2nccs2)C[C@@H]1N.Cl (stereo in doubt; 43j)
IC50 [6]: 0.42 µg/mL | IC50 [7]: 0.58 µg/mL | IC50 [8]: 0.4 µg/mL | IC50 [9]: 2.1 µg/mL | IC50 [1, 12]: 0.038 µg/mL | T/C [2]: 238% | T/C [3]: 138% | T/C [4]: >375% | IC50 [10]: 0.78 µg/mL | IC50 [11]: 1.1 µg/mL

Cl.N[C@H]1CCN(c2nc3c(cc2F)c(=O)c(C(=O)O)cn3-c2nccs2)C1
IC50 [1, 12]: 0.028 µg/mL

Cl.NCC1CN(c2nc3c(cc2F)c(=O)c(C(=O)O)cn3-c2nccs2)CCO1 (centres undefined)
IC50 [1, 12]: 1.73 µg/mL

Cl.NCCNc1nc2c(cc1F)c(=O)c(C(=O)O)cn2-c1nccs1
IC50 [1, 12]: > 10 µg/mL

Cl.NCC1=CCN(c2nc3c(cc2F)c(=O)c(C(=O)O)cn3-c2nccs2)C1
IC50 [1, 12]: 0.084 µg/mL

Cc1cnc(-n2cc(C(=O)O)c(=O)c3cc(F)c(N4CCC(N)C4)nc32)s1.Cl (centres undefined)
IC50 [1, 12]: 0.26 µg/mL
